11 compounds from ChEMBL document CHEMBL4261589, “Structure-based design of allosteric calpain-1 inhibitors populating a novel bioactivity space” (Eur J Med Chem, 2018) can be followed below.

Test [1] deals with T1, Calpain-1 catalytic subunit (Sus scrofa, UniProt P35750).
T1 sequence (P35750 whole entry): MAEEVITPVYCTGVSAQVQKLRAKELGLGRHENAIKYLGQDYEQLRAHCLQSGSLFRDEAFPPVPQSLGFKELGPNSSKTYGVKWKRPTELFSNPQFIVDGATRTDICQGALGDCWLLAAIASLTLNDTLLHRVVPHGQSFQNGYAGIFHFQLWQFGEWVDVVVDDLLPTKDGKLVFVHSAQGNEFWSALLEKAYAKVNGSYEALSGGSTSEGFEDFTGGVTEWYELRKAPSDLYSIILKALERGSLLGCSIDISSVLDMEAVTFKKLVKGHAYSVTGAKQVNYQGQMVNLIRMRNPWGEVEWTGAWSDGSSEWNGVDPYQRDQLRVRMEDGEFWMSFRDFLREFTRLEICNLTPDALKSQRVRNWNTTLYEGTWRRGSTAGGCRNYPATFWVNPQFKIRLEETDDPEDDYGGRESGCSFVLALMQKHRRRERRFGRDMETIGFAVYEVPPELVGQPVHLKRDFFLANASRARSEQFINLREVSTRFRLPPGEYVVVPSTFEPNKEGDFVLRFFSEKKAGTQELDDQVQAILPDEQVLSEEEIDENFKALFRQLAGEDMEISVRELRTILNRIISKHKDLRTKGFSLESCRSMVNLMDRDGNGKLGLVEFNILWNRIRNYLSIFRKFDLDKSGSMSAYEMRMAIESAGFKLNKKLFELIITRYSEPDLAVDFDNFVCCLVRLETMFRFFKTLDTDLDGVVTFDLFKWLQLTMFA
Kind of test: Inhibition of full length porcine Calpain-1 complex using (H2NeK(-FAM)-EVYGMMK(DABCYL)eOH) substrate by FRET assay. A digest of the protocol:
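Purified porcine calpain-1 (25 nM) with 1 µM FAM/DABCYL α-spectrin peptide, cleaved at Tyr-Gly, in 10 mM HEPES, 10 mM DTT, 0.5 mM EDTA, 0.1% BSA, pH 6.8, at 37 °C. Compounds (5 nM–200 µM, from DMSO stock) were added before starting with 5 mM CaCl2. Fluorescence read at ex 490/em 520 nm. DMSO-alone controls were run. IC50 given as mean ± SD of three independent experiments.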

In test [2] the target is Calpain-1 catalytic subunit (Homo sapiens) (UniProt P07384). Nature of the test: Inhibition of human Calpain-1 active site domain using (H2NeK(-FAM)-EVYGMMK(DABCYL)eOH) substrate by FRET assay.
Test [3] concerns the target Calpain small subunit 1 (Homo sapiens) (UniProt P04632). Kind of test: Binding affinity to human Calpain-1 PEF(S) domain at 0.5 to 500 uM expressed in Escherichia coli BL21-CodonPlus (DE3) RP cells incubated for 5 mins by TNS displacement assay.

Calls of active or inactive are those of the source. No cut-off for these calls is given here.

Chain of Calpain small subunit 1 (Homo sapiens) (P04632 whole entry, looked up): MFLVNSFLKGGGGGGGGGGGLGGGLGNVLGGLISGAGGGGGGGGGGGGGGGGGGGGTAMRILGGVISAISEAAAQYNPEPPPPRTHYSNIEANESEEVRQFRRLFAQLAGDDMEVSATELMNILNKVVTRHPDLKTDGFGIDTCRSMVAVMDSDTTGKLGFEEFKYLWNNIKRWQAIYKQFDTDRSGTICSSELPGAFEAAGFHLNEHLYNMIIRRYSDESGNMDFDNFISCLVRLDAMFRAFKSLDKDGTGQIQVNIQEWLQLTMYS

Take `O=C(O)c1cc(NS(=O)(=O)c2ccc(F)cc2)cnc1N1CCCCCC1`: the figures for the IC50 in test [1] (read-out: IC50) and in test [2] (read-out: IC50) were more than 100 µM and 41.1 µM, respectively. Besides, the outcome in test [3] was Active.
Consider `FC(F)(F)c1cccc(CSc2nnc3ccc(-c4ccccn4)nn23)c1`, for which the IC50 entry in test [1] and in test [2] was “Not Active” each time.
On to `O=C(O)/C(S)=C/c1ccc(I)cc1`, for which the IC50 (commonly the concentration that inhibits the measured activity by half) came to 19.3 µM in test [1] (read-out: IC50) and 17.8 µM in test [2] (read-out: IC50). The outcome in test [3] was Active.
As to `COCCOc1nc(-c2ccc(OC)cc2)n(-c2cccc(NC(=O)c3ccc(C)c(C(F)(F)F)c3)c2)n1`, the concentration for half-maximal inhibition (IC50) entry in test [1] and in test [2] was “Not Active” throughout.
For `NC(=O)c1cccc(NS(=O)(=O)c2cccc(C(F)(F)F)c2)c1`, the IC50 result in test [1] and in test [2] was “Not Active” in each case. Besides, in test [3], the result was Active.
As to `O=C1CCCN1c1cccc(NS(=O)(=O)c2cccc(C(F)(F)F)c2)c1`, the IC50 result in test [1] and in test [2] was “Not Active” in each case. Moreover, in test [3], the outcome was inactive.
In the case of `COCCOc1nc(-c2cccc(C(F)(F)F)c2)n(-c2ccc(NC(=O)C(C)C)cc2)n1`, the half-maximal inhibitory concentration (IC50) entry in test [1] and in test [2] was “Not Active” throughout.
For the compound `O=C(NC1CCC(O)CC1)c1ccc(S(=O)(=O)Nc2cccc(C(F)(F)F)c2)cc1` (stereo not drawn), the IC50 result in test [1] and in test [2] was “Not Active” in each case. Also, in test [3], the result was Active.
Take `O=C(CSc1nnc2ccc(-c3ccccn3)nn12)Nc1cccc(C(F)(F)F)c1`: the half-inhibitory concentration (IC50) is 29.7 µM in test [1] (read-out: IC50) and “Not Active” in test [2].
Regarding `CC(C)(C)NC(=O)c1ccc(Oc2cc(F)c(CC(=O)O)cc2Cl)c(NS(=O)(=O)c2ccc(C3CC3)cc2Cl)c1` [VIDUPIPRANT], the IC50 is 7.5 µM in test [1] (read-out: IC50) and more than 100 µM in test [2] (read-out: IC50). Also, the result in test [3] was Active.
For the compound `FC(F)(F)c1ccc(CSc2nnc3ccc(-c4ccccn4)nn23)cc1`, the IC50 in test [1] (read-out: IC50) was 20.5 µM; in test [2], “Not Active”.
